Source: ChEMBL document CHEMBL2163230, “Identification of a glutathione peroxidase inhibitor that reverses resistance to anticancer drugs in human B-cell lymphoma cell lines” (Bioorg Med Chem Lett, 2012)
pIC50: −log10 of the molar value. Values belong to the compound of their own block, whether it stands above or below them. Active and inactive are the calls of the source. The calls are words filed in the database; no cut-off is given here.

Legend:
[1] = target: T1, Glutathione peroxidase 1 (Homo sapiens) (UniProt P07203); settings: 250 uM
T1 sequence (whole entry): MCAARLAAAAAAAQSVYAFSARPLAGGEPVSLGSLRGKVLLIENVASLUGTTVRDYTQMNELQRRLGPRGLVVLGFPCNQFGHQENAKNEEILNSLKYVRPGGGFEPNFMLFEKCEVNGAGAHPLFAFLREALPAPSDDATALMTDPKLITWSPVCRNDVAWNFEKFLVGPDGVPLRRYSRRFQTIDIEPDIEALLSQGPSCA

[2] = target: T1, Glutathione peroxidase 1 (Homo sapiens); settings: 50 uM
Glutathione peroxidase 1 = target: T2, Glutathione peroxidase 1 (Homo sapiens, UniProt P07203); test: Inhibition of GPx1 using gultathione as substrate by glutathione reductase-coupled assay
T2 sequence (P07203 whole entry): T1 sequence (whole entry)
Procedure, shortened: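 GPx activity read as NADPH consumption at 340 nm. GPx oxidizes GSH to GSSG with H2O2 as co-substrate, and glutathione reductase reduces GSSG back to GSH. Earlier method, adapted to 96-well format. 0.1% Triton X-100 in all incubations to prevent compound precipitation. Docking used bovine erythrocyte GPx1.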

[3] = target: T3, Glutathione reductase, mitochondrial (Homo sapiens) (UniProt P00390); test: Inhibition of glutathione reductase up to 200 uM
T3 sequence (whole entry): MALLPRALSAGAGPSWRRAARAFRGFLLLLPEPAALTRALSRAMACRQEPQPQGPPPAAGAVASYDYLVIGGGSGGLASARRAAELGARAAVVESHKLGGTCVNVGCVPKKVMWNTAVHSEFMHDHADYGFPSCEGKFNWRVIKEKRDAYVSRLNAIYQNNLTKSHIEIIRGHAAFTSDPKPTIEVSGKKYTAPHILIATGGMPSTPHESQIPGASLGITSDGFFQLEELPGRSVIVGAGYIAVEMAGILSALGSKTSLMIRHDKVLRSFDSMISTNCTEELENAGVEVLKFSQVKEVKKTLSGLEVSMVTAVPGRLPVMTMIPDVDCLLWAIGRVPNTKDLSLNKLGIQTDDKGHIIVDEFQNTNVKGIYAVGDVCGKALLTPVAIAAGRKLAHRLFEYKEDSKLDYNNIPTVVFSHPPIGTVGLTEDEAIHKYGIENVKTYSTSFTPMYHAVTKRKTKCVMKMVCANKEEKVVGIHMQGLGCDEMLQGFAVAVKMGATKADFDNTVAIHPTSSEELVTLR
Procedure, shortened: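 Specific glutathione reductase assay (earlier method), compound tested at up to 200 µM.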

[4] = Cytotoxicity against human DOGUM cells after 72 hrs by MTT assay; format: functional, cell-based
Procedure, shortened: (§1)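 Cells from two patients with chemotherapy-resistant non-Hodgkin B-cell lymphoma. Resistant sublines were made by exposure to methotrexate, etoposide, cisplatin or bortezomib in culture over 2–3 months. Microtiter MTT assay, giving the IC50 as mean ± SD of 3 or more independent experiments. Drugs were tested alone and with co-incubation with 25 µM inhibitor.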

[5] = Cytotoxicity against human bortezomib-resistant DOGUM cells after 72 hrs by MTT assay; format: functional, cell-based
Procedure, shortened: as §1

[6] = Cytotoxicity against human bortezomib-resistant GUMBUS cells after 72 hrs by MTT assay; format: functional, cell-based
Procedure, shortened: as §1

[7] = Resistance ratio of IC50 for human bortezomib-resistant DOGUM cells to IC50 for human DOGUM cells; format: functional
[8] = Cytotoxicity against human GUMBUS cells after 72 hrs by MTT assay; format: functional, cell-based
Procedure, shortened: as §1

[9] = Resistance ratio of IC50 for human bortezomib-resistant GUMBUS cells to IC50 for human GUMBUS cells; format: functional
[10] = Cytotoxicity against human etoposide-resistant DOGUM cells after 72 hrs by MTT assay; format: functional, cell-based
Procedure, shortened: as §1

[11] = Resistance ratio of IC50 for human etoposide-resistant DOGUM cells to IC50 for human DOGUM cells; format: functional
[12] = Cytotoxicity against human etoposide-resistant GUMBUS cells after 72 hrs by MTT assay; format: functional, cell-based
Procedure, shortened: as §1

[13] = Resistance ratio of IC50 for human etoposide-resistant GUMBUS cells to IC50 for human GUMBUS cells; format: functional
[14] = Cytotoxicity against human methotrexate-resistant GUMBUS cells after 72 hrs by MTT assay; format: functional, cell-based
Procedure, shortened: as §1

[15] = Cytotoxicity against human methotrexate-resistant DOGUM cells after 72 hrs by MTT assay; format: functional, cell-based
Procedure, shortened: as §1

inhibition [1]: inactive
inhibition [2]: 15%
pIC50 (Glutathione peroxidase 1): 3.77
inhibition [3]: inactive
Compound: Cc1nccn1CC(=O)N/N=C/c1ccc(O)cc1

Compound: CC(C)C[C@H](NC(=O)[C@H](Cc1ccccc1)NC(=O)c1cnccn1)B(O)O [BORTEZOMIB]
pIC50 [4]: 8.70
pIC50 [5]: 8.15
pIC50 [6]: 7.46
Ratio IC50 [7]: 4
pIC50 [8]: 8.22
Ratio IC50 [9]: 6

Compound: COc1cc([C@@H]2c3cc4c(cc3[C@@H](O[C@@H]3O[C@@H]5CO[C@@H](C)O[C@H]5[C@H](O)[C@H]3O)[C@H]3COC(=O)[C@H]23)OCO4)cc(OC)c1O [ETOPOSIDE]
pIC50 [4]: 7.12
pIC50 [10]: 6.55
Ratio IC50 [11]: 4
pIC50 [8]: 7.38
pIC50 [12]: 6.24
Ratio IC50 [13]: 13

Compound: CN(Cc1cnc2nc(N)nc(N)c2n1)c1ccc(C(=O)N[C@@H](CCC(=O)O)C(=O)O)cc1 [METHOTREXATE]
pIC50 [4]: 7.08
pIC50 [14]: 6.27
pIC50 [8]: 7.62
pIC50 [15]: 6.47
